Results on 1 compound are retold here after ChEMBL document CHEMBL4368912, “Discovery and Development of N-[4-(1-Cyclobutylpiperidin-4-yloxy)phenyl]-2-(morpholin-4-yl)acetamide Dihydrochloride (SUVN-G3031): A Novel, Potent, Selective, and Orally Active Histamine H3 Receptor Inverse Agonist with Robust Wake-Promoting Activity” (J Med Chem, 2019).

For the assay, the system named is Rattus norvegicus. In words: In vivo inverse agonist activity at histamine 3 receptor in rat assessed as inhibition of RAMH-induced dipsogenia at 1 to 10 mg/kg, po measured after 3 days. The assay is classed as functional, organism-based. The gist of the method: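 Rats were dosed orally with 1, 3 or 10 mg/kg, then given (R)-α-methylhistamine 2.5 mg/kg s.c. Water intake (mL) was measured and reported as mean ± SEM.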

Active and inactive are the calls of the source. The rule behind the calls is not given here.

On to `Clc1ccc(CCCOCCCN2CCCCC2)cc1`, for which the inhibition entry was “Active”.
